Counter-ions that a name gives are not always drawn.
What was measured:
[1] = biological target: T1, Adrenergic receptor alpha-1 (Rattus norvegicus, UniProt P15823+P23944+P43140); assay: Alpha-1-Adrenoceptor blocking activity as antagonism of (-)-norepinephrine induced contractions of epididymal vas deferens; assay type: functional, tissue-based
T1 sequence (P15823 whole entry): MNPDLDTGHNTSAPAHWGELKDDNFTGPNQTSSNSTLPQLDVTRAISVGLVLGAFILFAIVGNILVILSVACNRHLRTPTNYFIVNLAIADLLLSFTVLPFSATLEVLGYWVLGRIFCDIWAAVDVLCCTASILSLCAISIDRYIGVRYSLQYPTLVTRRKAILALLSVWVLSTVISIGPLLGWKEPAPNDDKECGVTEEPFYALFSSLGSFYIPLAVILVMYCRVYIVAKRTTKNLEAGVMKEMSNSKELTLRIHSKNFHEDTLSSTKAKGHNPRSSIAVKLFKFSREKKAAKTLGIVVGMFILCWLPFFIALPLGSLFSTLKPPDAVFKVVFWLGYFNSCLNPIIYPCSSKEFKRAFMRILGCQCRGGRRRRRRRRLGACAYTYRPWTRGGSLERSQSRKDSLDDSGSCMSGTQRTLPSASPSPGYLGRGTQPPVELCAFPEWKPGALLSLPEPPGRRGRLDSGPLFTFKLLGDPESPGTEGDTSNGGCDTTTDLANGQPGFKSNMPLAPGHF
T1 sequence (P23944 whole entry): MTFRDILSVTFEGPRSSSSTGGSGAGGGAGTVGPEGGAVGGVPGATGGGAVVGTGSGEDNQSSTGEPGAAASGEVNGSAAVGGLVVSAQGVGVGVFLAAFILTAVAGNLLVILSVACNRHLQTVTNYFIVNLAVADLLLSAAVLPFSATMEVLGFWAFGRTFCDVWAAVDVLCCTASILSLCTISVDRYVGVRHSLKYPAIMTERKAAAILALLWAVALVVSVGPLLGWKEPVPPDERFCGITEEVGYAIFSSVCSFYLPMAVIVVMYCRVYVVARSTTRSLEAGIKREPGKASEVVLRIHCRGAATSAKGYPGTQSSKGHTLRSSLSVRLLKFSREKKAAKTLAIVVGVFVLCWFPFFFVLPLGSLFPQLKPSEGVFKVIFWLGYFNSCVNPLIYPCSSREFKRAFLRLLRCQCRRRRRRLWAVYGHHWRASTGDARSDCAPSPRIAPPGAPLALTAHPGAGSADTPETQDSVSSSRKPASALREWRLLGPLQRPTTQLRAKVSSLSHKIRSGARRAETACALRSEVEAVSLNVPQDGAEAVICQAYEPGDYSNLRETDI
T1 sequence (P43140 whole entry): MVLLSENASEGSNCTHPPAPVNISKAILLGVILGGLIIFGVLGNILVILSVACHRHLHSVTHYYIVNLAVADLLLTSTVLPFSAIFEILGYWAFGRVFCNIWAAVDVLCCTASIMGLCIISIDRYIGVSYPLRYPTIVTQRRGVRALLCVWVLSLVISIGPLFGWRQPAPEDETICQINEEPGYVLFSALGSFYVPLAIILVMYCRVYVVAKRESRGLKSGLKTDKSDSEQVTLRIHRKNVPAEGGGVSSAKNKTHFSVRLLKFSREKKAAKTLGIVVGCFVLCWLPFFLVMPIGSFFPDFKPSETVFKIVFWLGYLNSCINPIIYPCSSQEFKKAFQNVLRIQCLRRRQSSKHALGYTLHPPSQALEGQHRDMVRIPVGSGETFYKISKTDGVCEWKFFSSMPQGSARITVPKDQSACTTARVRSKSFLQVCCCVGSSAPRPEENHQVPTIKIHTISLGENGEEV

Rattus norvegicus = organism: Rattus norvegicus; assay: (§1) Alpha-2-adrenoceptor blocking activity was determined by antagonism of clonidine induced depression of the twitch responses of the field stimulated prostatic portion of the vas deferens and the potency was expressed as pA2.; assay type: functional; settings: read-out: pA2 (converted)
[2] = Selectivity as the ratio of pA2 value against alpha 1 receptor to that of alpha-2 receptor.
How it was run: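 Ratio computed as the antilog of the α1 pA2 minus the α2 pA2. The α1 pA2 came from rat epididymal vas deferens against norepinephrine, and the α2 pA2 from field-stimulated prostatic vas deferens against clonidine.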

[3] = biological target: T1, Adrenergic receptor alpha-1; assay: Alpha-1 adrenergic receptor blocking activity was assessed by antagonism of (-)-norepinephrine induced contractions of the epididymal portion of the vas deferens and the potency was expressed as pA2.; assay type: functional, tissue-based
How it was run: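 Male albino rat (175–200 g) epididymal vas deferens, 14 mm, in Krebs at 37 °C gassed 95% O2–5% CO2, 0.4 g load, with propranolol 1 μM, cocaine 10 μM, deoxycorticosterone acetate 40 μM. ≥1 h equilibration. Cumulative norepinephrine curves: second as control, third after 30 min antagonist. Time-matched untreated tissues. Schild pA2 from EC50 dose ratios, three antagonist concentrations, n≥5 each.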

[4] = biological target: T2, Adrenergic receptor alpha-2 (Rattus norvegicus, UniProt P22086+P19328+P22909); assay: as §1; assay type: functional, tissue-based
T2 sequence (P22086 whole entry): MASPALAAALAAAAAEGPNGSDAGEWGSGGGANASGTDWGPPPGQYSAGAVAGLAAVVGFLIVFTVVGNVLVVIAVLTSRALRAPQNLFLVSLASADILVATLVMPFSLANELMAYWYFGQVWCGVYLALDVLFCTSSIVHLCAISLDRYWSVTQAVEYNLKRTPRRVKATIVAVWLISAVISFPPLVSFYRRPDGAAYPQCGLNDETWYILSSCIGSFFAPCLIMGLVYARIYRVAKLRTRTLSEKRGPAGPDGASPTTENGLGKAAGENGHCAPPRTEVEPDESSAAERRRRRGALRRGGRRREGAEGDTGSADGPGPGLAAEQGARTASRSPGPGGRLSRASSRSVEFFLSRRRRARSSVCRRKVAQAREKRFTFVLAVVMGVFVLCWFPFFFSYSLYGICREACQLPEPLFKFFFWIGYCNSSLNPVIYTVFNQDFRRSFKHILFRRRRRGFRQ
T2 sequence (P19328 whole entry): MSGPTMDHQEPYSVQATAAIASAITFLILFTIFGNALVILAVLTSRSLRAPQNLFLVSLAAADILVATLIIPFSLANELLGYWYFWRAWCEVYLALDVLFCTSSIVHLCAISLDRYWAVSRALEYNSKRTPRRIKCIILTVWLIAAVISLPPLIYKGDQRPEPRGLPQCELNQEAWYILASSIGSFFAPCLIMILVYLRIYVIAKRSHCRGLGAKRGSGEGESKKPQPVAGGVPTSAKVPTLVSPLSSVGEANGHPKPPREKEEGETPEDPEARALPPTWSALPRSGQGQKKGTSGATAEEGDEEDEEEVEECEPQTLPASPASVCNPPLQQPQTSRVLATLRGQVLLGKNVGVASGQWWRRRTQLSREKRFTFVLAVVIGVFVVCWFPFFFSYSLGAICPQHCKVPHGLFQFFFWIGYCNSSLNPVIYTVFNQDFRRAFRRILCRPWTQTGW
T2 sequence (P22909 whole entry): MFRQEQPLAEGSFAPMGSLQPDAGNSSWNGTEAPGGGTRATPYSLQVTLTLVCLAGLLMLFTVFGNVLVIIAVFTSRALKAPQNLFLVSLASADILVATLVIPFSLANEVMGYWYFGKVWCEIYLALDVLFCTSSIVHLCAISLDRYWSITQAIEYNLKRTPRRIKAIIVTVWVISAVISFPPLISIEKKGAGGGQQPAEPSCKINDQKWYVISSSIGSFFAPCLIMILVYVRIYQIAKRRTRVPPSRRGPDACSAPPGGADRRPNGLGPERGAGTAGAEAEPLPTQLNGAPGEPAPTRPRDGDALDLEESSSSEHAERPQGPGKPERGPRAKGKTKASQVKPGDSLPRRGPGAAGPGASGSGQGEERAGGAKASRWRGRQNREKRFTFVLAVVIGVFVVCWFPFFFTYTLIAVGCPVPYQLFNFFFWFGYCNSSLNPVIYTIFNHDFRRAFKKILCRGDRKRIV
How it was run: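 Field stimulation 0.1 Hz, 3-ms pulses, 10–35 V. Propranolol, cocaine and deoxycorticosterone present. After 1 h, one tissue was given antagonist for 30 min and the contralateral tissue served as control. Clonidine curves for 50% twitch inhibition gave dose ratios. Three concentrations (two if limited above 30 μM), n≥5; Schild or van Rossum pA2.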

| Structure (SMILES) | pA2 [1] | Selectivity ratio [2] | pA2 [3] | pA2 [4] | Kb (Rattus norvegicus) [nM] |
| --- | --- | --- | --- | --- | --- |
| Cl.O=C(NCCNCC1COc2ccccc2O1)c1ccco1 (stereo unspecified) | 7.19 | 22 | – | – | 1410 |
| Cl.O=C(c1ccco1)N1CCN(CC2COc3ccccc3O2)CC1 (stereo unspecified) | – | 0.59 | 6.05 | – | 525 |
| COc1cccc(OC)c1OCCN1CCN(C(=O)c2ccco2)CC1.Cl | 6.45 | 55 | – | – | 19500 |
| COc1cc2nc(NCCNC(=O)c3ccco3)nc(N)c2cc1OC.Cl | 8.81 | 3890 | – | – | 6030 |
| COc1cccc(OC)c1OCCNCC1COc2ccccc2O1 (stereo unspecified) [2- (2,6-DIMETHOXYPHENOXYETHYL)AMINOMETHYL-1,4-BENZODIOXANE HYDROCHLORIDE (WB 4101)] | – | 347 | – | – | 513 |

Further lines, with some results ahead:

| pA2 [1] | Selectivity ratio [2] | pA2 [3] | pA2 [4] | Structure (SMILES) | Kb (Rattus norvegicus) [nM] |
| --- | --- | --- | --- | --- | --- |
| 7.86 | 89 | – | 5.91 | COc1cc2nc(N(C)CCOc3c(OC)cccc3OC)nc(N)c2cc1OC.Cl | – |
| 7.88 | 87 | – | – | COc1cc2nc(NCCOc3c(OC)cccc3OC)nc(N)c2cc1OC.Cl | 1150 |
| 7.18 | 65 | – | – | COc1cc2nc(N(C)CCN(C)C(=O)c3ccco3)nc(N)c2cc1OC.Cl | 4270 |
| 7.22 | 11 | – | – | COc1cc2nc(NCC3COc4ccccc4O3)nc(N)c2cc1OC.Cl (stereo unspecified) | 676 |

Reference: ChEMBL document CHEMBL1123052, “Structure-activity relationships for prazosin and WB 4101 analogues as alpha 1-adrenoreceptor antagonists” (J Med Chem, 1985)
